Source: article PMC9826239 (Angewandte Chemie (International Ed. in English), 2022)
Residues, ends and D or L forms follow the SMILES beside them. *: point of attachment. X1 = [N-]=[N+]=NCCOCCOCCOCCOCC(=O)*

Columns and labels:
[1] = target: T1, E-selectin (Homo sapiens, UniProt P16581); assay: SPR direct binding to E-selectin-functionalized sensor chip
T1 sequence (P16581 22-610): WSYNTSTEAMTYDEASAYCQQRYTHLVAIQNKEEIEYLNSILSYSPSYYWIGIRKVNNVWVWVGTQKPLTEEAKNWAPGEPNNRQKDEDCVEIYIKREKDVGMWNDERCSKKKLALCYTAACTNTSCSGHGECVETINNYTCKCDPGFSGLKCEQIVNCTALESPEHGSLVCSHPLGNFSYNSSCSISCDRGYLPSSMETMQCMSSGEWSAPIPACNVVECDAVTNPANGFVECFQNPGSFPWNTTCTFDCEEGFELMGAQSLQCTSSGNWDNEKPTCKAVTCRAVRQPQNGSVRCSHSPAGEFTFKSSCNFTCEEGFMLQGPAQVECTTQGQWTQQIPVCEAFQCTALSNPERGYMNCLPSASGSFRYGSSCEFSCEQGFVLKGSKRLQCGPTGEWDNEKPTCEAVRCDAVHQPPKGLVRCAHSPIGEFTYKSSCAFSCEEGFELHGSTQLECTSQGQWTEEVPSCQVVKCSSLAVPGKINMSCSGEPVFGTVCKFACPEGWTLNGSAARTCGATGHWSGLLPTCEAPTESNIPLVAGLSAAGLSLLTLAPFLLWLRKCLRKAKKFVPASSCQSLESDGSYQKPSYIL

[2] = test system: E-selectin on HUVEC cells; type: cell-based, human; conditions: 10 μM in HKR pH 7.4, 30 min; 10 ng/mL TNFα for 12 h; heparin/HKR washes
Summary of the method: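 Human umbilical vein endothelial cells (HUVEC) were cultured as two parallel sets, with or without TNFα, to induce E‑selectin overexpression. Both sets were incubated for 30 min with 10 μM rhodamine‑labelled peptide/[60]fullerene conjugate (binding peptide or non‑binding control sequence). Cells were then washed thoroughly with heparin and HKR buffer and imaged by live‑cell confocal microscopy.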

[3] = Water solubility of peptides; type: physicochemical; conditions: after HPLC purification; qualitative

Compound	Kd [1] [µM]	water solubility [3]	further results
C60-(IELLQARK)12 [F1]			dissociation behaviour in SPR sensorgrams ([1]; (12.5-0.78) μM, t>240 s, initial fast then extremely slow dissociation phase): two‐phase dissociation process; affinity increase relative to its monomeric counterpart ([1]; F1 vs monomeric peptide, E-selectin SPR): up to 3 orders of magnitude; affinity enhancement (β) factor ([1]; multivalent effect of F1, twelve peptide units, SI section 6.5, eq. 3): 71
C60-(ISELRSE)12 [FC]			cell fluorescence, TNFα-treated HUVEC cells, confocal microscopy [2]: residual fluorescence
CC[C@H](C)[C@H](N)C(=O)N[C@@H](CCC(=O)O)C(=O)N[C@@H](CC(C)C)C(=O)N[C@@H](CC(C)C)C(=O)N[C@@H](CCC(N)=O)C(=O)N[C@@H](C)C(=O)N[C@@H](CCCNC(=N)N)C(=O)N[C@@H](CCCCNC(=O)COCCOCCOCCOCCN=[N+]=[N-])C(N)=O [P1, IELLQARK‐(PEG)4‐N3] (H-IELLQARK(X1)-NH2)	51.6	excellent purity and water solubility	
CC[C@H](C)[C@H](NC(=O)COCCOCCOCCOCCN=[N+]=[N-])C(=O)N[C@@H](CCC(=O)O)C(=O)N[C@@H](CC(C)C)C(=O)N[C@@H](CC(C)C)C(=O)N[C@@H](CCC(N)=O)C(=O)N[C@@H](C)C(=O)N[C@@H](CCCNC(=N)N)C(N)=O [P2, N3‐(PEG)4‐IELLQAR] (X1-IELLQAR-NH2)	2950	excellent purity and water solubility	
